Only some compounds are listed: those with a hit (about 3.7% of all), similar ones and a draw of the others.
FGF22 binding: shifts melting point of recombinant human FGF22; recombinant FGF22 thermal shift, SYPRO orange fluorescence; percent of sucrose octasulfate shift, DMSO zero; activity (Tm shift, normalised), % at 9.99 µM; hit rate 1.5% among 340,000;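 active = mean Tm shift, scaled 0 neutral to 100 positive control, at about 1.3% or above, every replicate too, limit read from the data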
ERAP1 HTS inh: ERAP1 (human) enzyme inhibition. recombinant ERAP1, Leu-AMC fluorescence, 60 min. inhibition, % at 10.7 µM. hit rate 0.15% among 340,000. AID 652197;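 active = mean replicate inhibition of at least 30%, or all replicates individually reaching that 30% level; inactive = mean below 30% and not every replicate reaching it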
CFTR F508del cor: correctors of CFTR F508del function in bronchial epithelial cells; AID 720511; CFBE cells, YFP halide quenching; stimulated with forskolin plus potentiator P3; % fluorescence drop versus neutral controls; activity (quench increase), % at 7.58 µM; hit rate 0.36% among 350,000;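 active = mean added fluorescence quench of at least 8% versus neutral control, with both replicates also reaching 8%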;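 note: cells transiently co-express mutant CFTR-F508del with the halide-sensitive YFP; corrector assay measuring rescue of mutant channel to the surface after 24 h compound exposure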
E-selectin induc: E-selectin induction on HUVECs. P16581. hit rate 0.37% among 260,000. activation, % at 7.58 µM. HUVEC E-selectin immunofluorescence imaging; normalized: neutral wells 0, TNF-alpha wells 100;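 active = mean E-selectin-positive cell signal at least 10% of the positive control, reached in at least 60% of replicates, without over 20% cell loss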
Target sequence (P16581 whole entry, looked up): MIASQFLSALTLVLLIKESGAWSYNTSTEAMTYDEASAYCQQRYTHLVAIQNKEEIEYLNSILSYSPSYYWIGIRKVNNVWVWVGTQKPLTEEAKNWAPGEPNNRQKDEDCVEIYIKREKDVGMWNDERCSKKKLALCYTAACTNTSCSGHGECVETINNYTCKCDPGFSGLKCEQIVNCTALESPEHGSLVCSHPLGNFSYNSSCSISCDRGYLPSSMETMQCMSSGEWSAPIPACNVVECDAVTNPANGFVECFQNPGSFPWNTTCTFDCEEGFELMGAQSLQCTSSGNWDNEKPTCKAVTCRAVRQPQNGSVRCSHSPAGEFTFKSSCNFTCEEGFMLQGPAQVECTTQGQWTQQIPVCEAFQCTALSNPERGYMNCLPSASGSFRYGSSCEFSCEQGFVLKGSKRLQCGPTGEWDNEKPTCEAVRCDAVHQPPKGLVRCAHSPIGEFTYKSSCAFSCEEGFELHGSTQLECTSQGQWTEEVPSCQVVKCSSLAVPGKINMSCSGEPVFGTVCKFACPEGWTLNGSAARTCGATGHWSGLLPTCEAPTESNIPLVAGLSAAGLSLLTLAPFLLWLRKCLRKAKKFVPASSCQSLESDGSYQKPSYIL
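Read-out basis: % PE-positive cells; Test system: HUVEC primary endothelial cells; Technique: immunofluorescence imaging; Dosing: single-point compound dose.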
DENV2 CPE: DENV2-induced cell death inhibition. DENV2-infected cells, cytopathic effect rescue, plate reader. CPE inhibition, % at 9.99 µM. hit rate 1.7% among 350,000; in the data active = CPE inhibition above about 20%, passing the limit was not always enough; tested in BHK-21 cells
Numbers stand for hits; ! = a repeat was not active.

`Cc1ccc(SCC(=O)Nc2ccc(-c3nc4ccccc4[nH]3)cc2)cc1` gave FGF22 binding inactive, ERAP1 HTS inh inactive, CFTR F508del cor inactive and DENV2 CPE 38.0.
COc1ccc(-c2cc(C#N)nc(Cl)n2)cc1 was read as FGF22 binding inactive, CFTR F508del cor inactive, E-selectin induc inactive and DENV2 CPE inactive.
For CCCNC(=O)C1(C)CCCN(Cc2ccc(C#N)cc2)C1 (stereo not drawn) the results were FGF22 binding inactive, ERAP1 HTS inh inactive, CFTR F508del cor inactive and DENV2 CPE 48.
`O=C(NCCN1CCCC1)[C@H]1[C@H](CO)[C@H]2Cn3c(cccc3=O)[C@@H]1N2C(=O)NC1CCCC1` gave ERAP1 HTS inh inactive, CFTR F508del cor inactive, E-selectin induc inactive and DENV2 CPE 23.
For CCN(CC)CCn1c2c(c(SCC(=O)Nc3ccc(F)c(F)c3)nc1=O)CCC2 the results were FGF22 binding inactive, ERAP1 HTS inh inactive, CFTR F508del cor 9.2 and DENV2 CPE inactive.
Screening Cc1ccc(S(=O)(=O)N2C[C@H]3[C@H]4C(=O)N(c5ccccc5)C(=O)[C@H]4C[C@H](OC(=O)NCc4ccccc4)[C@@]3(O)C2)cc1 returned FGF22 binding 43, ERAP1 HTS inh inactive, CFTR F508del cor inactive, E-selectin induc inactive and DENV2 CPE inactive.
Screening Cc1ccc(S(=O)(=O)N2C[C@H]3[C@H]4C(=O)N(c5ccccc5)C(=O)[C@H]4C[C@H](OC(=O)NCc4ccco4)[C@@]3(O)C2)cc1 returned FGF22 binding inactive, ERAP1 HTS inh inactive, CFTR F508del cor inactive, E-selectin induc inactive and DENV2 CPE inactive.
`O=C1OC(c2cccs2)=N/C1=C\c1ccc(-c2ccccc2Cl)o1` gave FGF22 binding inactive, ERAP1 HTS inh inactive, CFTR F508del cor inactive and DENV2 CPE inactive.
OC[C@@H]1[C@@H](c2ccccc2)C2(CN(Cc3nccs3)C2)N1Cc1cccnc1 was read as FGF22 binding inactive, ERAP1 HTS inh inactive, CFTR F508del cor inactive, E-selectin induc inactive and DENV2 CPE 84.
N#CC1=CN(Cc2ccccc2)C=C(/C=N/Nc2ccccc2)C1 was read as FGF22 binding inactive, ERAP1 HTS inh inactive, CFTR F508del cor inactive, E-selectin induc inactive and DENV2 CPE inactive.
For CN(C)CC(=O)N[C@H]1CC[C@@H](CC(=O)NCc2ccc(Cl)cc2)O[C@H]1CO the results were FGF22 binding inactive, ERAP1 HTS inh inactive, CFTR F508del cor inactive, E-selectin induc inactive and DENV2 CPE inconclusive.
Screening COc1ccc(/C=N/NC(=O)Cc2ccc(Cl)cc2)cc1OC returned FGF22 binding inactive, ERAP1 HTS inh inactive, CFTR F508del cor inactive and DENV2 CPE inactive.
For C[C@@H]1CN([C@H](C)CO)C(=O)Cc2cc(NC(=O)Nc3ccccc3)ccc2O[C@@H]1CN(C)C the results were FGF22 binding inactive, ERAP1 HTS inh inactive, CFTR F508del cor inactive, E-selectin induc 46 and DENV2 CPE inactive.
For CCCC#Cc1ccc([C@@H]2[C@H]3CN(Cc4cncnc4)CCCCN3[C@H]2CO)cc1 the results were FGF22 binding inactive, ERAP1 HTS inh inactive, CFTR F508del cor inactive, E-selectin induc inactive and DENV2 CPE 29.
C[C@H](CO)N1C[C@H](C)[C@@H](CN(C)S(=O)(=O)c2cn(C)cn2)OCCCC[C@H](C)Oc2ccc(N(C)C)cc2C1=O was read as FGF22 binding inactive, ERAP1 HTS inh inactive, CFTR F508del cor inactive, E-selectin induc inactive and DENV2 CPE inactive.
For CCCC#Cc1ccc([C@@H]2[C@@H](CO)N3CCCCN(Cc4cncnc4)C[C@H]23)cc1 the results were FGF22 binding inactive, CFTR F508del cor inactive and E-selectin induc inactive.
`COc1ccc(S(=O)(=O)N(C)C[C@H]2OCCCC[C@H](C)Oc3ccc(N(C)C)cc3C(=O)N([C@H](C)CO)C[C@@H]2C)cc1` gave FGF22 binding inactive, ERAP1 HTS inh inactive, CFTR F508del cor inactive, E-selectin induc inactive and DENV2 CPE 23.3!.
`COc1ccc(NC(=O)c2cc(C3CCCCN3C(=O)c3cc(C(C)(C)C)nn3C)on2)c(C)c1` (stereo not drawn) gave FGF22 binding inactive, ERAP1 HTS inh inactive, CFTR F508del cor inactive, E-selectin induc inactive and DENV2 CPE 48.
For Cc1ccc(SCCC(=O)NNC(=O)c2ccccc2F)cc1 the results were FGF22 binding 43.4, ERAP1 HTS inh inactive, CFTR F508del cor inactive, E-selectin induc inactive and DENV2 CPE inactive.
For CCc1noc(C)c1C(=O)N1CCN(c2cccc(C)c2C)CC1 the results were FGF22 binding inactive, ERAP1 HTS inh inactive, CFTR F508del cor inactive, E-selectin induc inactive and DENV2 CPE inactive.
Screening Nc1nnc(-c2ccc(Cl)c(Cl)c2)s1 returned FGF22 binding inactive, ERAP1 HTS inh inactive, CFTR F508del cor inactive and E-selectin induc inactive.
CNC(=O)C[C@@H]1CC[C@H]2[C@H](COc3ccc(NC(=O)NC(C)C)cc3C(=O)N2C)O1 was read as FGF22 binding inactive, CFTR F508del cor inactive, E-selectin induc inactive and DENV2 CPE inactive.
Cc1ccc(-c2ccc3c(c2)O[C@H](CN(C)S(C)(=O)=O)[C@@H](C)CN([C@@H](C)CO)S3(=O)=O)cc1 was read as FGF22 binding inactive, ERAP1 HTS inh inactive, CFTR F508del cor inactive, E-selectin induc inactive and DENV2 CPE inactive.
CC(C)(C)[S@@](=O)N1Cc2cc(C(=O)NCc3ccncc3)nc(-c3cccc(-c4ccncc4)c3)c2[C@H]1CCO was read as FGF22 binding inactive, ERAP1 HTS inh inactive, CFTR F508del cor inactive, E-selectin induc inactive and DENV2 CPE inactive.
For O=C(NC1Cc2ccccc2C1)[C@@H]1[C@@H](CO)[C@@H]2Cn3c(ccc(-c4ccccc4F)c3=O)[C@H]1N2 the results were FGF22 binding inactive, ERAP1 HTS inh inactive, CFTR F508del cor inactive, E-selectin induc inactive and DENV2 CPE inactive.
For COc1ccc(-c2cc(C#N)nc(NN)n2)cc1 the results were FGF22 binding inactive, CFTR F508del cor inactive, E-selectin induc inactive and DENV2 CPE 47.
`COc1ccc(/C=N/NC(=O)c2c(C)nc3ccc(Cl)cn23)cc1OC` gave FGF22 binding inactive, ERAP1 HTS inh inactive, CFTR F508del cor inactive, E-selectin induc inactive and DENV2 CPE inactive.
O=C(NCc1ccco1)C1CC(c2ccc(F)cc2)=NO1 (stereo not drawn) was read as FGF22 binding inactive, CFTR F508del cor inactive, E-selectin induc inactive and DENV2 CPE inactive.
`CC(C)NC(=O)N(C)C[C@@H]1Oc2c(NS(=O)(=O)c3ccccc3)cccc2C(=O)N([C@H](C)CO)C[C@H]1C` gave FGF22 binding inactive, ERAP1 HTS inh inactive, CFTR F508del cor inactive, E-selectin induc inactive and DENV2 CPE inactive.
N#C[C@@H]1[C@H](c2ccc(-c3cccc(F)c3)cc2)[C@@H](CO)N1C(=O)NC1CCCCC1 was read as ERAP1 HTS inh inactive, CFTR F508del cor inactive, E-selectin induc inactive and DENV2 CPE inactive.

Screens deposited in PubChem by Broad Institute.
